Measured values published in ChEMBL document CHEMBL1177712, “Synthesis and characterization of in vitro and in vivo profiles of hydroxybupropion analogues: aids to smoking cessation” (J Med Chem, 2010).
Active and inactive are the calls of the source.

How the values were obtained:
[1] = biological target: Neuronal acetylcholine receptor; alpha4/beta2 (Homo sapiens, UniProt P17787+P43681); experiment: Agonist activity at alpha4beta2 nicotinic receptor in human SH-EP1 cells assessed as induction of radiolabeled Rb+ influx at 0.005 to 100 uM by liquid scintillation counting; type: functional, cell-based
Summary of the method: (§1)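 Cells were labelled with ⁸⁶Rb⁺ for at least 4 h, then exposed for 5 min in efflux buffer (pH 7.4) to test ligand alone at ~5 nM to 100 μM. The lines were TE671/RD (muscle α1β1γδ), SH-SY5Y (α3β4*) and transfected SH-EP1-hα4β2 or -hα4β4. Efflux was Cerenkov-counted. Non-specific efflux was subtracted, and results were normalized to specific efflux from carbamylcholine (1 mM; 3 mM for SH-SY5Y).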

[2] = tested on: SH-EP1; experiment: Selectivity ratio of IC50 for alpha4beta2 nicotinic receptor in human SH-EP1 cells to IC50 for IC50 for human NET; type: cell-based
[3] = tested on: Mus musculus; experiment: Smoke cessation activity in sc dosed ICR mouse assessed as inhibition of nicotine-induced hypothermia administered 15 mins before nicotine challenge measured after 30 mins of nicotine infusion; type: functional, organism-based
Summary of the method: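 Male ICR mice (20–25 g) were pretreated with test drug or saline 15 min before nicotine at 2.5 mg/kg sc. Rectal temperature was taken before and 30 min after nicotine, and the change was calculated. Room temperature was 21–24 °C. AD₅₀ came from at least four doses, with at least 8 mice per dose.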

[4] = tested on: Mus musculus; experiment: Smoke cessation activity in sc dosed ICR mouse assessed as inhibition of nicotine-induced antinociception administered 15 mins before nicotine challenge measured after 5 mins of nicotine infusion by hotplate assay; type: functional, organism-based
Summary of the method: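 Male ICR mice (20–25 g) were pretreated with saline or test drug 15 min before nicotine at 2.5 mg/kg sc. They were tested 5 min later on a 55 °C hot plate (40 s cutoff), and the result was expressed as %MPE. AD₅₀ came from at least four doses, with at least 8 mice per dose.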

[5] = tested on: SH-SY5Y; experiment: Selectivity ratio of IC50 for alpha3beta4 nicotinic receptor in human SH-SY5Y cells to IC50 for IC50 for human NET; type: cell-based
[6] = tested on: Mus musculus; experiment: Toxicity in sc dosed ICR mouse assessed occurrence of sedation; type: organism-based; conditions: in vivo
[7] = tested on: Mus musculus; experiment: Toxicity in sc dosed ICR mouse assessed occurrence of convulsion; type: organism-based; conditions: in vivo
[8] = tested on: Mus musculus; experiment: Smoke cessation activity in sc dosed ICR mouse assessed as inhibition of nicotine-induced increase in locomotor activity administered 15 mins before nicotine challenge measured after 5 mins of nicotine infusion; type: functional, organism-based
[9] = biological target: T1, Neuronal acetylcholine receptor; alpha4/beta4 (Homo sapiens, UniProt P30926+P43681); experiment: Agonist activity at alpha4beta4 nicotinic receptor in human SH-EP1 cells assessed as induction of radiolabeled Rb+ influx at 0.005 to 100 uM by liquid scintillation counting; type: functional, cell-based; summary of the method: as §1
T1 sequence (P30926 whole entry, the tested form may be a part): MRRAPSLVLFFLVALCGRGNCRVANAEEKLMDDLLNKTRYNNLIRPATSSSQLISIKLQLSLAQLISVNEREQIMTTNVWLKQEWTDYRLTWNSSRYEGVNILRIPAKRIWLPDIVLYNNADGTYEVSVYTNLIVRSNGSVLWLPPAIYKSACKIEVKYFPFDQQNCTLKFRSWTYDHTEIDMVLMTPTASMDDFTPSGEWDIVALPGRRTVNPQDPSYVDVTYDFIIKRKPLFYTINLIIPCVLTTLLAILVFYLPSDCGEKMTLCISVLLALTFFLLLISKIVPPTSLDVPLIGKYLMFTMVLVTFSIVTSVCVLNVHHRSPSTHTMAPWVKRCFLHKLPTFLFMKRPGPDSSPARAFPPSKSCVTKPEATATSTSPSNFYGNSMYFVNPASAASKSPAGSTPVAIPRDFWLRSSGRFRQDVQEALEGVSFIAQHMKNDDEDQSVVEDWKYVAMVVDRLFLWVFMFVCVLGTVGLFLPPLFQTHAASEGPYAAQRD
T1 sequence (P43681 whole entry, the tested form may be a part): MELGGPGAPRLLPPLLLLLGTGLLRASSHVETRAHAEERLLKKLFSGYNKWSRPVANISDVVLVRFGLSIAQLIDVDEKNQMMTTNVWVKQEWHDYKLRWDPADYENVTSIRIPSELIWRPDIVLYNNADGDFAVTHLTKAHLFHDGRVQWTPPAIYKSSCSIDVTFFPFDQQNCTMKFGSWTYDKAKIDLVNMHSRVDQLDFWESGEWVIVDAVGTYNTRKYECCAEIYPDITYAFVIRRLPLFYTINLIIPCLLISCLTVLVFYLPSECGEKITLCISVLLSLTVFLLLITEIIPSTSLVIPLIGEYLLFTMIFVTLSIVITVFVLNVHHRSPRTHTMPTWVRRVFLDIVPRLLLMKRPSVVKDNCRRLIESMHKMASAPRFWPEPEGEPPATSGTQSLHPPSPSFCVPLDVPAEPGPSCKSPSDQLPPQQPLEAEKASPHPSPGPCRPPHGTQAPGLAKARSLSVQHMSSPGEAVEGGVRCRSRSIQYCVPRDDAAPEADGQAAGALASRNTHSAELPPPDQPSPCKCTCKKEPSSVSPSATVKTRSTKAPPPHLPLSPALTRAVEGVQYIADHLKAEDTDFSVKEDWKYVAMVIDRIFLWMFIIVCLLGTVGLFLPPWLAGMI

[10] = tested on: Mus musculus; experiment: Smoke cessation activity in sc dosed ICR mouse assessed as inhibition of nicotine-induced antinociception administered 15 mins before nicotine challenge measured after 5 mins of nicotine infusion by tail-flick assay; type: functional, organism-based
Summary of the method: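 Radiant-heat tail-flick latency was read 5 min later (10 s cutoff; baseline 2–4 s) and expressed as %MPE. AD₅₀ came from at least four doses, with at least 8 mice per dose.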

[11] = biological target: Sodium-dependent dopamine transporter (Homo sapiens, UniProt Q01959); experiment: Inhibition of [3H]dopamine reuptake at human DAT expressed in HEK293 cells after 90 mins by scintillation counting; type: cell-based
Sequence of Sodium-dependent dopamine transporter (Q01959 whole entry): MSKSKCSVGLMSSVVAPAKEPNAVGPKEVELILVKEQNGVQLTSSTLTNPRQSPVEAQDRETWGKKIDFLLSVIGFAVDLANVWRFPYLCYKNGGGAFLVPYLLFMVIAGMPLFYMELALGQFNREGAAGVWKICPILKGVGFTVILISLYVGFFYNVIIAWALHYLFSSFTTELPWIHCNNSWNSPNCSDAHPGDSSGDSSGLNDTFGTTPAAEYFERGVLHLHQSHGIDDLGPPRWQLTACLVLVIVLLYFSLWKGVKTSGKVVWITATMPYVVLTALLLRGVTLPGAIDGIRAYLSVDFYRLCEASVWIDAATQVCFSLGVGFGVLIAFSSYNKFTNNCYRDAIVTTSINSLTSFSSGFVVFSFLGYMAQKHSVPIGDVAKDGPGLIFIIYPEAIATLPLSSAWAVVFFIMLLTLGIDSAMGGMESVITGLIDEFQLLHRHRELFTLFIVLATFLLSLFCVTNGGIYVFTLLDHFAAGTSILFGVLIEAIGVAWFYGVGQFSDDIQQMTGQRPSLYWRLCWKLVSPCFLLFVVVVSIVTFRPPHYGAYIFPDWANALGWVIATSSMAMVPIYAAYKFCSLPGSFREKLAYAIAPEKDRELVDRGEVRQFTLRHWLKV
Summary of the method: (§2)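 Uptake of [³H]DA or [³H]NE was measured in HEK293 cells stably expressing human DAT or NET. Values are from three independent experiments, each run in triplicate.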

[12] = biological target: Sodium-dependent serotonin transporter (Homo sapiens, UniProt P31645); experiment: Inhibition of [3H]serotonin reuptake at human SERT expressed in HEK293 cells after 90 mins by scintillation counting; type: cell-based
Sequence of Sodium-dependent serotonin transporter (P31645 whole entry): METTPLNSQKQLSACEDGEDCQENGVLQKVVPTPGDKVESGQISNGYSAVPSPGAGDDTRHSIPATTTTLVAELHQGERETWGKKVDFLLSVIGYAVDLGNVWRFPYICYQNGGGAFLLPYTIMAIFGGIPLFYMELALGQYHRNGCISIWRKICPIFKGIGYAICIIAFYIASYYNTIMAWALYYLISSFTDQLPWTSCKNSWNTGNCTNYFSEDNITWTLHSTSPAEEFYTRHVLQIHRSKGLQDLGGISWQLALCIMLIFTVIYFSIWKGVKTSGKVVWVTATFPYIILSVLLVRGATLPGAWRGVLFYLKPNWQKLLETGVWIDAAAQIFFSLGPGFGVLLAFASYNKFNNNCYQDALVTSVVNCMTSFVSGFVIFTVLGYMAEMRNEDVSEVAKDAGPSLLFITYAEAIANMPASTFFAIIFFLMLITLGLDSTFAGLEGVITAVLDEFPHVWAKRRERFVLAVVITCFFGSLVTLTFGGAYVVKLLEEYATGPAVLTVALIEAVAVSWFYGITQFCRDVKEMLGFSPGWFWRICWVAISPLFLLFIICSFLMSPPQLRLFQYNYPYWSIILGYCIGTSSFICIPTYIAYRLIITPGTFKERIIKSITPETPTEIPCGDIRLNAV

[13] = biological target: T1, Neuronal acetylcholine receptor; alpha4/beta4; experiment: Antagonist activity at alpha4beta4 nicotinic receptor in human SH-EP1 cells assessed as inhibition varbamylcholine-induced radiolabeled Rb+ influx at by liquid scintillation counting; type: functional, cell-based
Summary of the method: (§3)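 ⁸⁶Rb⁺-loaded human cells were given a 5-min efflux with carbamylcholine at EC₈₀–EC₉₀ plus graded test ligand. Non-specific efflux, taken with 100 μM mecamylamine or buffer, was subtracted. IC₅₀ came from a Hill fit of three independent experiments, with SEM given as a multiplication factor.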

[14] = biological target: Sodium-dependent noradrenaline transporter (Homo sapiens, UniProt P23975); experiment: Inhibition of [3H]norepinephrine reuptake at human NET expressed in HEK293 cells after 90 mins by scintillation counting; type: cell-based; summary of the method: as §2
Sequence of Sodium-dependent noradrenaline transporter (P23975 whole entry): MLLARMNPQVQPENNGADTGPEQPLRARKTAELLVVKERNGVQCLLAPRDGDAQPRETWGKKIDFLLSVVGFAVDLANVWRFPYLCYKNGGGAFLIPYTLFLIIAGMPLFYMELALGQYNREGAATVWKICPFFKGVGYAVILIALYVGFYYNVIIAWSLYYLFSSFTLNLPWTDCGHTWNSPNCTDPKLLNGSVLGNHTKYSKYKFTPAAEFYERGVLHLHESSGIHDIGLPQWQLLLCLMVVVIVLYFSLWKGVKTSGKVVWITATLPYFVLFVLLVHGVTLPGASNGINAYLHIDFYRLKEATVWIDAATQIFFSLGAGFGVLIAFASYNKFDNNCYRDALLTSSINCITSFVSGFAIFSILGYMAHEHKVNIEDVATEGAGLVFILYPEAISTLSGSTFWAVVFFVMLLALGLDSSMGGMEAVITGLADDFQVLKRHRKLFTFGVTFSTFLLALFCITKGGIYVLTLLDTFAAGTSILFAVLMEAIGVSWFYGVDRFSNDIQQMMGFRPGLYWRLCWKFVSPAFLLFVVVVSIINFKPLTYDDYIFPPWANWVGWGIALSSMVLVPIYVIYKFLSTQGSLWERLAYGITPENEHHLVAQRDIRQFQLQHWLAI

[15] = biological target: Acetylcholine receptor; alpha1/beta1/delta/gamma (Homo sapiens, UniProt P02708+P07510+P11230+Q07001); experiment: Antagonist activity at alpha-1-beta-1-gamma-delta nicotinic receptor in human TE671 cells assessed as inhibition varbamylcholine-induced radiolabeled Rb+ influx at by liquid scintillation counting; type: functional, cell-based, TE-671; summary of the method: as §3
Sequence of Acetylcholine receptor; alpha1/beta1/delta/gamma (P02708 whole entry): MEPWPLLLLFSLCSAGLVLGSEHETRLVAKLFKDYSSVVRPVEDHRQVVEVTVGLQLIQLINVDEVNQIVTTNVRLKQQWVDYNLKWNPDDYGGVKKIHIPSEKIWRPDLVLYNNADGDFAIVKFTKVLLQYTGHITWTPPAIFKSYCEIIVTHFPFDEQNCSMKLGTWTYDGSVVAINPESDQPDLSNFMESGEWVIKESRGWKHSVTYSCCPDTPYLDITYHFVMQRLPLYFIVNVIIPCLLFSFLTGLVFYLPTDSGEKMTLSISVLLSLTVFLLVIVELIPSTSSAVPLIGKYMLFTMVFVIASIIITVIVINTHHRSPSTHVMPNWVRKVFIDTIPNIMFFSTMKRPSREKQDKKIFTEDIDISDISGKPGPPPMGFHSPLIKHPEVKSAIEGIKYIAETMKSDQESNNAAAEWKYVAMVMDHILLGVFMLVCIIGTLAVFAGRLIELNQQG
Sequence of Acetylcholine receptor; alpha1/beta1/delta/gamma (P07510 whole entry): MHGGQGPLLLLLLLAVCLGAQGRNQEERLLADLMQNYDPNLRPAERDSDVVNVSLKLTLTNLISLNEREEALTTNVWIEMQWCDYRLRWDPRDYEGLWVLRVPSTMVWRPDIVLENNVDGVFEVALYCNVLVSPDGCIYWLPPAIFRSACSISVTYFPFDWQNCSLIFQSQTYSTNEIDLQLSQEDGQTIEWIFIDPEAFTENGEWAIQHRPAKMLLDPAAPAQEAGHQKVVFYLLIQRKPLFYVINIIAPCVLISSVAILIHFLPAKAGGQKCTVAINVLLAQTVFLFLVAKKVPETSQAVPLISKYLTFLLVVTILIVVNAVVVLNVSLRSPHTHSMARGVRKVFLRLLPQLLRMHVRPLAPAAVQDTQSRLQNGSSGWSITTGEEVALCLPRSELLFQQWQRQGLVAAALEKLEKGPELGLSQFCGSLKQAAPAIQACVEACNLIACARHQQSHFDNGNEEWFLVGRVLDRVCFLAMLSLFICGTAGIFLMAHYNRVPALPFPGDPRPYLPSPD
Sequence of Acetylcholine receptor; alpha1/beta1/delta/gamma (P11230 whole entry): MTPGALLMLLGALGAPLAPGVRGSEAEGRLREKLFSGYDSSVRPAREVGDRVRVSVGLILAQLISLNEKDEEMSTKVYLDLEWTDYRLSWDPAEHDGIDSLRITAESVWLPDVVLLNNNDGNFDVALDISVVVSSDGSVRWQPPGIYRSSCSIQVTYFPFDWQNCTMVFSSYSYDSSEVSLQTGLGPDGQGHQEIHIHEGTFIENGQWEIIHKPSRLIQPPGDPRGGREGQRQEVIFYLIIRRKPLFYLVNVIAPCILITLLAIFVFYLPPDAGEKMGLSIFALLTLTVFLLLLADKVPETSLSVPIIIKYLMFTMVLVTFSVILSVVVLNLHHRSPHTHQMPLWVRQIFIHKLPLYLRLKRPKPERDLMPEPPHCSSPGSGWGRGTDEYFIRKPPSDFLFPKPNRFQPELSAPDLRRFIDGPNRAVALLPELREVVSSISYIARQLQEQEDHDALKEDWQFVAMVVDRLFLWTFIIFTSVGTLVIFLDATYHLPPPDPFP
Sequence of Acetylcholine receptor; alpha1/beta1/delta/gamma (Q07001 whole entry): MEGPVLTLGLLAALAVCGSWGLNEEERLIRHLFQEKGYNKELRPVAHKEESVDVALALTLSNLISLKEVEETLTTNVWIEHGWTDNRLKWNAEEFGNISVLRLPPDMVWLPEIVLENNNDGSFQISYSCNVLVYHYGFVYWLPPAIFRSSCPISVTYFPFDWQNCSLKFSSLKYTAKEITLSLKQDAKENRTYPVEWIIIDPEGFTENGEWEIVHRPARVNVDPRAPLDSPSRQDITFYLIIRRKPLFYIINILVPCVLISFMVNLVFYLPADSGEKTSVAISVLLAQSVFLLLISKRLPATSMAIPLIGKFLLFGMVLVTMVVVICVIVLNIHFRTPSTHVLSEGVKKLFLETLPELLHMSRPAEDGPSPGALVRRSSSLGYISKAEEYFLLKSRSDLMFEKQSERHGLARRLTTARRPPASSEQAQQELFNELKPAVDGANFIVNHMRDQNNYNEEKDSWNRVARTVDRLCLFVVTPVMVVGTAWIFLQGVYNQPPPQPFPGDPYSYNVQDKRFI

Row | SMILES | Activity [1] | Ratio IC50 [2] | IC50 [3] [mg/kg] | IC50 [4] [mg/kg] | Ratio IC50 [5] | Activity [6] | Activity [7] | IC50 [8] [mg/kg] | Activity [9] | IC50 [10] [mg/kg] | IC50 [11] [µM] | IC50 [12] [µM] | IC50 [13] [µM] | IC50 [14] [µM] | IC50 [15] [µM]
1 | CC1NC(C)(C)COC1(O)c1ccc(Cl)c(Cl)c1 (racemic) | inactive | 175 | > 15 | > 15 | 23 | Non-toxic | Non-toxic | > 15 | inactive | 8.8 |  |  |  |  | 
2 | CCC[C@@H]1NC(C)(C)CO[C@@]1(O)c1cccc(Cl)c1 | inactive | 240 | > 15 | > 15 | 154 | Non-toxic | Non-toxic | 4.7 | inactive | 0.004 | 0.03 | 4.13 | 18 | 0.031 | 10
